Our source for the zone of inhibition, inhibition in vivo and Activity values is ChEMBL document CHEMBL1828509, “Synthesis, pharmacological evaluation and docking studies of coumarin derivatives” (2011).

Format in all cases: functional
In assay [1] the test system is Bacillus subtilis. In words: Antimicrobial activity against Bacillus subtilis MTCC 1789 at 50 ug/ml. Conditions: read-out: IZ.
Assay [2] concerns Bacillus subtilis. The experiment in a line: Antimicrobial activity against Bacillus subtilis MTCC 1789 at 10 ug/ml. Conditions: read-out: IZ.
The test system of assay [3] is Rattus norvegicus. The experiment in a line: Antiinflammatory activity in Wistar albino rat assessed as inhibition of carrageenan-induced paw edema at 20 mg/kg, po administered 30 mins before carrageenan challenge measured after 1 hr by plethysmograph. The procedure, abridged:
(§1)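 Male Wistar albino rats (150–200 g), six per group, dosed orally with 20 mg/kg suspension; control got 0.1 ml of 1% gum acacia suspension orally. After 30 min, 0.1 ml of 1% carrageenan in normal saline injected sub-plantar into the right hind paw. Paw volume measured by plethysmograph at 0, 1, 2, 3 and 4 h; percent edema inhibition versus control at matching time.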
Background: The carrageenan paw model is a standard test of acute inflammation.

Assay [4] has as its system Bacillus subtilis. In words: Antimicrobial activity against Bacillus subtilis MTCC 1789 at 25 ug/ml. Conditions: read-out: IZ.
The test system of assay [5] is Escherichia coli. In words: Antimicrobial activity against Escherichia coli MTCC 4315 at 50 ug/ml. Conditions: read-out: IZ.
Assay [6] relates to Rattus norvegicus. In words: Antiinflammatory activity in Wistar albino rat assessed as inhibition of carrageenan-induced paw edema at 20 mg/kg, po administered 30 mins before carrageenan challenge measured after 2 hrs by plethysmograph. The procedure, abridged: as §1
Assay [7] deals with Aspergillus niger. In words: Antifungal activity against Aspergillus niger MTCC 282 at 25 ug/ml. Conditions: read-out: IZ.
For assay [8], the system named is Mus musculus. The experiment in a line: Analgesic activity in mouse assessed as inhibition of acetic acid-induced writhing administered 30 mins before acetic acid challenge measured after 30 mins relative to control. Details: concentration or dose not given beside the values. The procedure, abridged:
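Groups of six mice (20–30 g, both sexes, pregnant females excluded) dosed with test compound; 30 min later 0.25 ml/mouse of 0.5% acetic acid given i.p. Writhes counted over the next 30 min. Mean writhes per group ± SE; percent decrease versus untreated control mice.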
(In general: In writhing tests, fewer writhes than in controls are read as antinociception.)

In assay [9] the test system is Rattus norvegicus. In words: Antiinflammatory activity in Wistar albino rat assessed as inhibition of carrageenan-induced paw edema at 20 mg/kg, po administered 30 mins before carrageenan challenge measured after 3 hrs by plethysmograph. The method, boiled down: as §1
Assay [10] concerns Rattus norvegicus. The experiment in a line: Antiinflammatory activity in Wistar albino rat assessed as inhibition of carrageenan-induced paw edema at 20 mg/kg, po administered 30 mins before carrageenan challenge measured after 4 hrs by plethysmograph. The method, boiled down:
as §1

For assay [11], the system named is Candida albicans. In words: Antifungal activity against Candida albicans MTCC 183 at 10 ug/ml. Conditions: read-out: IZ.
For assay [12], the system named is Aspergillus niger. In words: Antifungal activity against Aspergillus niger MTCC 282 at 50 ug/ml. Conditions: read-out: IZ.
The test system of assay [13] is Escherichia coli. The experiment in a line: Antimicrobial activity against Escherichia coli MTCC 4315 at 10 ug/ml. Conditions: read-out: IZ.
The test system of assay [14] is Escherichia coli. The experiment in a line: Antimicrobial activity against Escherichia coli MTCC 4315 at 25 ug/ml. Conditions: read-out: IZ.
For assay [15], the system named is Candida albicans. In words: Antifungal activity against Candida albicans MTCC 183 at 50 ug/ml. Conditions: read-out: IZ.
The subject of assay [16] is Candida albicans. The experiment in a line: Antifungal activity against Candida albicans MTCC 183 at 25 ug/ml. Conditions: read-out: IZ.

Turning to `Cc1cc(=O)oc2cc(OC(=O)CNc3ccccc3)ccc12`, the zone of inhibition at 50 µg/mL was determined as 12.6 mm in assay [1] and 10.4 mm in assay [5]. The zone of inhibition at 10 µg/mL in assay [2] was determined as 10.4 mm. Besides, the inhibition in vivo at 20 mg/kg amounted to 10.7% in assay [3], 29.4% in [6], 30.8% in assay [9] and 13.7% in assay [10]. For the same compound, the zone of inhibition at 25 µg/mL in [4] was 11.8 mm; in [7], 10.2 mm. The Activity in assay [8] amounted to 24%.
As to `Cc1cc(=O)oc2cc(OC(=O)CNc3cccc([N+](=O)[O-])c3)ccc12`, the zone of inhibition at 50 µg/mL in assay [1] amounted to 13.4 mm; in assay [5], 11.1 mm; in assay [12] it was 11.4 mm. Also, the zone of inhibition at 10 µg/mL in assay [11] was 10.5 mm; in assay [13], 10.3 mm. Further, the inhibition in vivo at 20 mg/kg was 28.5% in assay [3], 30.7% in assay [6], 34% in assay [9] and 32.2% in assay [10]. The zone of inhibition at 25 µg/mL came to 11.2 mm in [4], 10.5 mm in [7] and 11.3 mm in [14]. Moreover, the Activity in assay [8] is 13%.
`Cc1cc(=O)oc2cc(OC(=O)CNc3ccc([N+](=O)[O-])cc3)ccc12`: the zone of inhibition at 50 µg/mL was 13.4 mm in [1], 11.4 mm in assay [15], 16.9 mm in assay [5] and 10.2 mm in assay [12]. Besides, the figures for the zone of inhibition at 10 µg/mL in assay [2] and in [13] were 10.2 mm and 12.2 mm, respectively. The inhibition in vivo at 20 mg/kg is 12.5% in [3], 17.9% in [6], 20.2% in [9] and 23.7% in assay [10]. Moreover, the zone of inhibition at 25 µg/mL in [4] turned out to be 12.1 mm; in assay [16], 10.2 mm; in assay [14] it was 14.2 mm. Moreover, the Activity in [8] worked out at 28%.
For `Cc1cc(=O)oc2cc(OC(=O)CNc3ccccc3Cl)ccc12`, the zone of inhibition at 50 µg/mL was 10.4 mm in assay [15], 12.6 mm in assay [5] and 12.4 mm in assay [12]. For the same compound, the inhibition in vivo at 20 mg/kg came to 21.4% in assay [3], 11.5% in [6], 12.8% in assay [9] and 23.7% in assay [10]. Further, the results for the zone of inhibition at 25 µg/mL in assay [7] and in [14] were 10.2 mm and 10.8 mm, respectively. For the same compound, the Activity in assay [8] is reported as 21%.
Take `Cc1cc(=O)oc2cc(OC(=O)CNc3ccc(Cl)cc3)ccc12`: the zone of inhibition at 50 µg/mL in [1] was 12.3 mm; in [15] it was 13.4 mm; in assay [5], 12.6 mm; in assay [12], 12.1 mm. In assay [11], the zone of inhibition at 10 µg/mL was 10.6 mm. Besides, the inhibition in vivo at 20 mg/kg in assay [3] is 10.7%; in assay [6], 23%; in [9], 15.9%; in [10] it was 16.1%. For the same compound, the zone of inhibition at 25 µg/mL in assay [7] worked out at 10.2 mm; in [16] it was 12.2 mm; in assay [14] it was 10.8 mm. Also, the Activity in [8] was 11%.
In the case of `COc1ccc(NCC(=O)Oc2ccc3c(C)cc(=O)oc3c2)cc1`, the zone of inhibition at 50 µg/mL in assay [1] stood at 14.4 mm; in assay [15] it was 13.2 mm; in assay [12] it was 14.1 mm. In addition, the zone of inhibition at 10 µg/mL was 10.2 mm in [11], 11.2 mm in [2] and 10.5 mm in [13]. In addition, the inhibition in vivo at 20 mg/kg in assay [3] is 30.3%; in [6], 33.3%; in assay [9] it was 37.2%; in assay [10], 28.8%. For the same compound, the zone of inhibition at 25 µg/mL in assay [4] stood at 13.3 mm; in [7], 13.2 mm; in assay [16] it was 12.4 mm; in assay [14], 11.2 mm. In addition, the Activity in assay [8] is reported as 17%.
As to `Cc1ccc(NCC(=O)Oc2ccc3c(C)cc(=O)oc3c2)cc1`, the zone of inhibition at 50 µg/mL came out at 12.3 mm in assay [1], 12.4 mm in assay [15], 14 mm in assay [5] and 11.4 mm in assay [12]. Further, the inhibition in vivo at 20 mg/kg amounted to 14.2% in assay [3], 20.5% in assay [6], 20.2% in [9] and 6.7% in [10]. Besides, the zone of inhibition at 10 µg/mL in assay [13] was 11.2 mm. The zone of inhibition at 25 µg/mL was 10.5 mm in assay [7] and 13 mm in assay [14]. Also, the Activity in [8] amounted to 28%.
Consider `Cc1cc(=O)oc2cc(OC(=O)CNc3nc4ccccc4s3)ccc12`, for which the zone of inhibition at 50 µg/mL in assay [1] is 18.1 mm; in assay [5], 14.5 mm; in assay [12] it was 12.4 mm. Besides, the figures for the zone of inhibition at 10 µg/mL in assay [11] and in assay [2] were 13.4 mm and 10.4 mm, respectively. The inhibition in vivo at 20 mg/kg was determined as 30.3% in [3], 35.9% in assay [6], 40.4% in [9] and 40.6% in assay [10]. For the same compound, the Activity in assay [8] was 35%. Also, the zone of inhibition at 25 µg/mL in assay [16] amounted to 12.2 mm.
`NCC[C@H](O)C(=O)N[C@@H]1C[C@H](N)[C@@H](O[C@H]2O[C@H](CN)[C@@H](O)[C@H](O)[C@H]2O)[C@H](O)[C@H]1O[C@H]1O[C@H](CO)[C@@H](O)[C@H](N)[C@H]1O` [AMIKACIN]: the zone of inhibition at 50 µg/mL in assay [5] stood at 20 mm. Besides, the zone of inhibition at 10 µg/mL in [13] was found to be 14 mm. Moreover, in assay [14], the zone of inhibition at 25 µg/mL was 16.2 mm.
With `COC1=CC(=O)C[C@@H](C)[C@]12Oc1c(Cl)c(OC)cc(OC)c1C2=O` [GRISEOFULVIN], the zone of inhibition at 50 µg/mL in assay [15] turned out to be 18.2 mm. For the same compound, in assay [11], the zone of inhibition at 10 µg/mL was 12.6 mm. Besides, the zone of inhibition at 25 µg/mL in assay [16] amounted to 14.2 mm.
Consider `COc1ccc2c(c1)c(CC(=O)O)c(C)n2C(=O)c1ccc(Cl)cc1` [INDOMETHACIN], for which the inhibition in vivo at 20 mg/kg in [3] amounted to 53.5%; in assay [6] it was 67.9%; in [9], 68.8%; in assay [10], 57.6%. The Activity in assay [8] worked out at 56%.
As for `CN[C@H](CC(C)C)C(=O)N[C@H]1C(=O)N[C@@H](CC(N)=O)C(=O)N[C@H]2C(=O)N[C@H]3C(=O)N[C@H](C(=O)N[C@H](C(=O)O)c4cc(O)cc(O)c4-c4cc3ccc4O)[C@H](O)c3ccc(c(Cl)c3)Oc3cc2cc(c3O[C@@H]2O[C@H](CO)[C@@H](O)[C@H](O)[C@H]2O[C@H]2C[C@](C)(N)[C@H](O)[C@H](C)O2)Oc2ccc(cc2Cl)[C@H]1O` [VANCOMYCIN], in assay [1], the zone of inhibition at 50 µg/mL worked out at 20.1 mm. The zone of inhibition at 10 µg/mL in assay [2] is 14.2 mm. In addition, the zone of inhibition at 25 µg/mL in assay [4] stood at 18.2 mm.

The term inhibition in vivo denotes the percentage by which the read-out fell short of the control.
